From PubChem BioAssay
Yeast growth inh: reduces growth of yeast BB579 in restrictive medium; S. cerevisiae BB579 growth, OD615, 48 h; inhibition, % at 10 µM; 140,000 tested, 0.51% active;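 active = inhibition above a set limit, 3 SD over the mean compound inhibition, cut at about 44% in these data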
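Test system: DeaD yeast strain BB579 / Buffer or medium: restrictive glucose-based CSMM-D medium / Doses: single 10 µM dose / Schedule: 4 h cell preincubation, 48 h compound exposure, 30 °C humidified / Technique: culture absorbance at 615 nm / Controls: amphotericin B positive control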
RAM inhibit: inhibitors of the yeast RAM network; S. cerevisiae dse1pr::URA3 reporter, 5-FOA growth OD615, 2 d; analog-sensitive cbk1-as2 kinase mutant strain; inhibition, % at 50 µM; 190,000 tested, 1.8% active; AID 868;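 active = inhibition above a set limit, 3 SD over mean compound inhibition, cut at about 8.4% in these data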;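 also: 0% = DMSO-only wells with no growth and 100% = 10 µM 1-NA-PP1 full growth; inhibition rescues growth on 5-FOA so higher OD means more RAM inhibition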
Yeast life ext: yeast lifespan extension; S. cerevisiae growth with nicotinamide, OD615; deaD strain in restrictive glucose medium; 130,000 tested, 0.68% active; inhibition of the nicotinamide effect, % at 10 µM;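 active = inhibition above a set limit, placed 3 SD over the median of all compounds, cut at about 26% in these data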;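 also: 0% = nicotinamide-treated wells and 100% = cells grown without nicotinamide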
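Material: Modified budding yeast, DeaD strain | Medium: Restrictive glucose medium | Probe or stimulus: 1.5 mM nicotinamide | Dosing: Single dose 10 µM compound, 0.25% DMSO | Times: 48 h at 30 °C | Technique: OD615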
SDO1 yeast rescue: sdo1-depleted yeast growth rescue. S. cerevisiae sdo1-depleted JHY4D growth rescue, OD600 30 h; stronger effect = higher value; pdr5 snq2 efflux-pump mutant strain. z-score at 10 µM. 140,000 tested, 0.21% active;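 active = z-score above 3 at both the 24 hr and the 30 hr optical density reads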;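 also: z-score against mean and SD of all compound wells on the same plate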
An asterisk follows results filed as active; / = not tested or not shown. Compounds with a hit are over-represented: about 2.7% of the library has one in this group of screens.

SMILES	Yeast growth inh	RAM inhibit	Yeast life ext	SDO1 yeast rescue
CCCCCCNC(=O)c1c(O)c2ccccc2[nH]c1=O	-71	5	36*	-1.2
CC(=O)c1ccc(NC(=O)C(C)OC(=O)c2ccc(NS(=O)(=O)c3ccc(F)c(F)c3)cc2)cc1 (stereo not given)	-33	9.2*	-3	-0.24
COC(=O)c1sccc1NC(=O)CSc1cccc(Cl)c1Cl	-51	8.7*	-13	-0.51
CCc1c(C)[nH]n(-c2nc(-c3ccccc3)cs2)c1=O	/	0	/	/
c1ccc(-c2ccc(C(c3ccccc3)n3ccnc3)cc2)cc1 (stereo not given)	96*	0	-7	-2.9
Cc1[nH]n(-c2ccccc2)c(=O)c1C(c1cccc([N+](=O)[O-])c1O)c1c(C)[nH]n(-c2ccccc2)c1=O	-1	5	2	0.09
Cc1noc(C)c1COc1ccc(C(=O)OCc2nnc(-c3ccc(Cl)cc3)o2)cc1	-71	10.0*	-6	-1
Cc1cc(C)cc(OC(=O)C23CCC(C)(C(=O)O2)C3(C)C)c1 (stereo not given)	/	-1	/	/
Cc1ccc(SCC(=O)NCCC2=CCCCC2)cc1	-43	2	-12	-0.82
COc1ccc(C(=O)NC(=S)N2CCOCC2)cc1OC	/	1	/	/
COC(=O)c1sc2ccccc2c1-n1cccc1C(=O)C(=O)Nc1ccc(Cl)cc1	-35	2	-7	-0.33
CCOc1cc(C)c(S(=O)(=O)Nc2ccc(F)cc2)cc1C	-20	13*	-18	-0.92
Cc1ccc(S(=O)(=O)NCCC(c2ccc(F)cc2)c2ccco2)cc1 (stereo not given)	-5	11*	4	0.28
COc1ccc(OC)c(NC(=S)N2CCC(C(O)(c3ccccc3)c3ccccc3)CC2)c1	-43	3	-1	-0.89
Cc1cc(/C=C2/NC(=O)N(Cc3ccccc3F)C2=O)c(C)n1C(C)C	-36	9.1*	-1	-0.74
COc1ccc(/C(C)=N/NC(=O)c2ccc(CSc3cccc4cccnc34)cc2)cc1OC	71*	-1	-25	-2.5
CCc1ccc(C(CC(=O)c2ccc(Cl)cc2)C(=O)O)cc1 (stereo not given)	-69	3	31*	1
CC1(C)Cc2c(C#N)c(N3CCOCC3)nc(Cc3ccccc3)c2CO1	13	11*	-25	-0.85
CCCN(CCC)C(=O)CSc1nc2c(sc(=S)n2-c2ccc(OCC)cc2)c(=O)[nH]1	/	5	/	/
CCC(C)n1cnc2c(c1=O)c1nc3ccccc3nc1n2Cc1ccc2c(c1)OCO2 (stereo not given)	-72	10*	-1	-0.2
CCCc1nn(C)c(C(=O)Nc2ccccc2)c1Cl	-11	3	-7	0
Cc1oc2c(c1C(=O)c1ccccc1)C(=O)C(=O)c1ccccc1-2	1	2	-24	-1.9
COc1cc(C(=O)Nc2cccc(-c3nc4cc(C)ccc4o3)c2)cc(OC)c1OC	-49	8.7*	5	-1.2
O=C(CSc1cccc2cccnc12)N1CCCC1	19	0	-6	0.13
O=C(OCc1nnc(-c2ccc(Cl)cc2)o1)c1ccncc1	-69	4	6	1.5
SMILES	Yeast growth inh	RAM inhibit	Yeast life ext	SDO1 yeast rescue
Cc1nnc(SCC(=O)NCc2ccc3c(c2)OCO3)s1	-43	1	-7	-0.2
COc1cc2c(cc1NC(=O)C(C)OC(=O)c1ccc(S(=O)(=O)Nc3ccccc3Cl)cc1)oc1ccccc12 (stereo not given)	/	11.0*	/	/
CN(Cc1ccccc1)CC(O)COc1ccc(CNCc2ccc(Cl)s2)cc1 (stereo not given)	/	2	/	/
C/C(=N\NC(=O)c1ccc(CSc2cccc3cccnc23)cc1)C1CCCCC1	71*	1	-4	-2
O=C(COC(=O)CCCOc1ccc(Cl)cc1Cl)Nc1cccc(Cl)c1	24	11*	-4	-1.1
CC(C)(C)c1nnc(N/N=C/c2cc(Br)ccc2O)n(N)c1=O	53*	0	-1	-0.28
COc1ccc(CSC2=CS(=O)(=O)c3ccccc3N2)cc1	/	1	/	/
Cc1cccc(OCc2nc3c4c(ncn3n2)-c2ccccc2CC42CCCC2)c1	-26	9.2*	7	0.71
Oc1ccc2ccccc2c1N=Nc1ccccn1	90*	1	-7	-0.17
COc1ccccc1C(CCNS(=O)(=O)c1ccc(C)cc1)c1ccco1 (stereo not given)	-15	10.0*	0	-0.36
COc1cc(OC)cc(C(=O)N[C@H](C(=O)OCC(=O)Nc2ccc(F)c(F)c2)C(C)C)c1	-10	8.6*	0	-0.45
CC(C)(C)NC(=O)C(c1ccco1)N(C(=O)Cn1nnc(-c2ccc(F)cc2)n1)c1cccc(F)c1 (stereo not given)	-26	9.2*	-7	-1.4
COc1ccc(C(=O)OCc2csc(C)n2)c(O)c1	/	0	/	/
Cc1cccc(NC(=S)NCCc2ccc3c(c2)OCCO3)c1C	/	-1	/	/
CN(CCN1CCOCC1)Cc1nc(-c2ccccc2)no1	/	0	/	/
Cc1ccc(Nc2cc(C)nn2-c2nc(C)cc(=O)[nH]2)cc1	100*	2	-27	-2.3
Cc1ccc(-c2c(=O)n(OCc3ccccn3)c3ccccc3[n+]2[O-])cc1	-22	1	55	2
Cc1[nH]n(-c2ccccc2)c(=O)c1C(c1cccc([N+](=O)[O-])c1)c1c(C)[nH]n(-c2ccccc2)c1=O	-31	7	30*	-0.2
O=C(/C=C/c1ccc(Br)cc1)Nc1ccc(S(=O)(=O)Nc2ncccn2)cc1	/	9.8*	/	/
COc1ccc(CCn2c(=O)c3cccnc3n(Cc3cccc([N+](=O)[O-])c3)c2=O)cc1OC	/	1	/	/
Cc1ccc(C2(c3noc(CN(C)Cc4cnn(C)c4)n3)CCCC2)cc1	/	1	/	/
COc1ccc(N2CCN(c3oc(COc4ccccc4Cl)nc3C#N)CC2)cc1	-18	7	-4	-0.14
CCOC(=O)C1=C(c2ccccc2)O/C(=C(\C(=O)OC)C(F)(F)F)S1	-38	11*	6	1.1
CCn1c(C)cc(/C=C2/NC(=O)N(Cc3ccccc3F)C2=O)c1C	-26	2	2	-0.05
COCCCN1C(=O)C(=O)/C(=C(/O)c2ccccc2)C1c1ccc2c(c1)OCO2 (stereo not given)	-64	9.7*	4	0.01
SMILES	Yeast growth inh	RAM inhibit	Yeast life ext	SDO1 yeast rescue
C=CCO/N=C(/CCC)C1=C(N)CC(C)(C)CC1=O	/	2	/	/
CCOc1ccccc1NC(=O)COC(=O)CC(NC(N)=O)c1ccc(Cl)cc1 (stereo not given)	/	-2	/	/
COc1ccc(/C=C(\C#N)C(=O)OCC(=O)NCc2ccc(Cl)cc2)cc1	6	2	-2	0.7
OCC1(CO)COC(c2ccccc2)=N1	/	0	/	/
Cc1nn(CC2CC2)c(=O)n1-c1ccccc1	/	1	/	/
CC(Oc1ccc(Cl)cc1)C(=O)NNC(=S)NC(=O)c1ccco1 (stereo not given)	-6	1	-13	-2
NC(N)=N/N=C/c1ccc(OCc2ccccc2)cc1	-13	-1	-29	-1.5
CCCn1c(=O)c(C(=O)NNS(=O)(=O)c2ccc(Cl)cc2)c(O)c2ccccc21	-15	0	27*	-1.9
CC(C)COc1ccc(S(=O)(=O)NNC(=O)c2cc3ccccc3o2)cc1	-20	1	11	-1.5
CCOC(=O)c1ccc(Nc2nc(=O)c3cccnc3s2)cc1	-11	1	-17	-0.17
